Reference: PMC9638899 (Nucleic Acids Research, 2022)
“And” between values parts separate entries of the source, which are not always exact repeats. Equal entries are not always repeated.

Key:
Sis0455 [1] = assay: ITC binding of cA4 to Sis0455 wild type; parameters: species or system Sulfolobus islandicus
Sis0455-S11G = assay: ITC binding of cA4 to Sis0455-S11G; parameters: species or system Sulfolobus islandicus
Sis0455-K106G [2] = assay: ITC binding of cA4 to Sis0455-K106G; parameters: species or system Sulfolobus islandicus; details: 25°C, K106G mutant
Method in brief: (§1)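 His-tagged Sis0455 mutants (site-directed) were expressed in E. coli BL21 pRARE and purified. Protein and cA4 were dialysed into 50 mM HEPES pH 8.0, 300 mM KCl. cA4 (~50 or 100 μM, syringe) was titrated into protein (~5 or 10 μM) at 25°C: one 0.4 μl injection, then 19 × 2 μl, 150 s apart, 750 rpm. cA4-into-buffer controls were run. Normalised heats were fitted to a single-site model.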

Sis0455-R105G [3] = assay: ITC binding of cA4 to Sis0455-R105G; parameters: species or system Sulfolobus islandicus; details: 25°C, R105G mutant
Method in brief: as §1

Sis0455 D75G = assay: ITC binding of cA4 to Sis0455 D75G; parameters: species or system Sulfolobus islandicus; details: 25°C, D75G mutant
Method in brief: as §1

Sis0455 T10G [4] = assay: ITC binding of cA4 to Sis0455 T10G; parameters: species or system Sulfolobus islandicus; details: 25°C, T10G mutant
Method in brief: as §1

Sis0455 E17G/T37G = assay: ITC binding of cA4 to Sis0455 E17G/T37G; parameters: species or system Sulfolobus islandicus; details: 25°C, E17G/T37G mutant
Method in brief: as §1

Sis0455 N138G [5] = assay: ITC binding of cA4 to Sis0455 N138G; parameters: species or system Sulfolobus islandicus; details: 25°C, N138G mutant
Method in brief: as §1

Sis0455 E41G/R134G = assay: ITC binding of cA4 to Sis0455 E41G/R134G; parameters: species or system Sulfolobus islandicus; details: 25°C, E41G/R134G mutant
Method in brief: as §1

Sis0455 Q130G/Y133G [6] = assay: ITC binding of cA4 to Sis0455 Q130G/Y133G; parameters: species or system Sulfolobus islandicus; details: 25°C, Q130G/Y133G mutant
Method in brief: as §1

Sis0811 [7] = assay: Binding of cA4 to Sis0811; parameters: species or system Sulfolobus islandicus; details: Sis0811 versus SisCsx1
SisCsx1 [8] = assay: Binding of cA4 to SisCsx1; parameters: species or system Sulfolobus islandicus; details: SisCsx1 versus Sis0455
Sis0455 [9] = assay: cA4 cleavage activity assay and time course, LC ESI-MS, Sis0455; type: biochemical, Sulfolobus islandicus; details: time course, 40 μM cA4, 2 μM enzyme, 70°C
Sis0811 [10] = assay: cA4 cleavage time course, LC ESI-MS, Sis0811; type: biochemical, Sulfolobus islandicus; details: 70°C
Sis0455-K106G [11] = assay: cA4 cleavage activity assay, LC ESI-MS, Sis0455-K106G; type: biochemical, Sulfolobus islandicus; details: 40 μM cA4, 2 μM enzyme, 70°C, one hour
Method in brief: (§2)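 Each 50 μl reaction held 40 μM cA4 and 2 μM His-tagged Sis0455 variant (E. coli-expressed) in 20 mM Tris pH 8.0, 100 mM NaCl, 1 mM EDTA, for 1 h at 70°C. A no-enzyme control was included. Reactions were stopped at 4°C, phenol-extracted, dried and taken up in 8.6 mM TEA pH 8.3. Products were separated on C18 reverse-phase UPLC (TEA/acetonitrile gradient, 30°C) and read by negative-ion ESI-MS. Runs were at least duplicates.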

Sis0455-R105G [12] = assay: cA4 cleavage activity assay, LC ESI-MS, Sis0455-R105G; type: biochemical, Sulfolobus islandicus; details: 40 μM cA4, 2 μM enzyme, 70°C, one hour
Method in brief: as §2

Sis0455 T10G [13] = assay: cA4 cleavage activity assay, LC ESI-MS, Sis0455 T10 glycine substitution; type: biochemical, Sulfolobus islandicus; details: 40 μM cA4, 2 μM enzyme, 70°C, one hour, T10 substituted by glycine
Method in brief: as §2

[14] = test system: Sis0455 E17/E37 glycine substitution; assay: cA4 cleavage activity assay, LC ESI-MS, Sis0455 E17/E37 glycine substitution; type: biochemical, Sulfolobus islandicus; details: 40 μM cA4, 2 μM enzyme, 70°C, one hour, E17/E37 substituted by glycine
Method in brief: as §2

Sis0455 N138G [15] = assay: cA4 cleavage activity assay, LC ESI-MS, Sis0455 N138G; type: biochemical, Sulfolobus islandicus; details: 40 μM cA4, 2 μM enzyme, 70°C, one hour
Method in brief: as §2

Sis0455 Q130G/Y133G [16] = assay: cA4 cleavage activity assay, LC ESI-MS, Sis0455 Q130G/Y133G; type: biochemical, Sulfolobus islandicus; details: 40 μM cA4, 2 μM enzyme, 70°C, one hour
Method in brief: as §2

Sis0455-E41G/R134G = assay: cA4 cleavage activity assay, LC ESI-MS, Sis0455-E41G/R134G; type: biochemical, Sulfolobus islandicus; details: 40 μM cA4, 2 μM enzyme, 70°C, one hour
Method in brief: as §2

SisCsx1 [17] = details: cited from earlier work
Sso2081 = Sso2081 versus Sso1393; cited from earlier work

Cyclic tetraadenylate [cA4]
Kd (Sis0455 [1]; ITC, 25°C, wild type Sis0455): 2.2 nM and 2 nM
higher affinity for cA4 of Sis0455 than Sis0811 (Sis0455 [1]; Sis0455 versus Sis0811 (ref 37)): 5 fold
Kd (Sis0455-S11G; ITC, 25°C, S11G variant): 19.5 nM
decrease in the binding affinity (Sis0455-S11G; S11G variant versus wild type Sis0455): ~10 fold
Kd (Sis0455-K106G [2]): 4100 nM
cA4 binding (Sis0455-R105G [3]): abolished cA4 binding
cA4 binding (Sis0455 D75G): abolished cA4 binding
Kd (Sis0455 T10G [4]): 35.3 nM
Kd (Sis0455 E17G/T37G): 3.5 nM
Kd (Sis0455 N138G [5]): 10.5 nM
Kd (Sis0455 E41G/R134G): 1.9 nM
Kd (Sis0455 Q130G/Y133G [6]): 2600 nM
affinity higher than that of SisCsx1 (Sis0811 [7]): 2 fold
affinity for cA4 lower than Sis0455 (SisCsx1 [8]): 10 fold
time to fully degrade cA4 producing 100% P1 product (Sis0455 [9]): 50 min
time to cleave the second phosphodiester bond converting all the linear product in the P1 dinucleotide (Sis0811 [10]; Sis0811): 30 min
time to fully degrade cA4 producing 100% P1 product (Sis0811 [10]; Sis0811): 50 min
time to convert almost 100% of the cyclic molecule in the P3 linear product (Sis0811 [10]; Sis0811, first phosphodiester): 20 min
cA4 cleavage activity (Sis0455-K106G [11]): abolished the cleavage activity
cA4 cleavage activity (Sis0455-R105G [12]): abrogated the nuclease activity
cA4 cleavage activity (Sis0455 T10G [13]): did not affect catalysis
cA4 cleavage activity [14]: did not affect catalysis
cA4 cleavage activity (Sis0455 N138G [15]): did not affect catalysis
cA4 cleavage activity (Sis0455 Q130G/Y133G [16]): did not affect catalysis
cA4 cleavage activity (Sis0455-E41G/R134G): showed cA4 as major specie
Kd (SisCsx1 [17]): 20 nM
cA4 processing faster than Sso1393 (Sso2081): 10 fold
